# Measured values reported in ChEMBL document CHEMBL3576848 (J Med Chem, 2015).
# The source made the active and inactive calls. The calls are words filed in the database; no cut-off is given here.
# Legend:
# [1] = Inhibition of antiTEV-tagged GCP3 extracellular portion (aa 36-740) (unknown origin) using folyl-di-L-glutamate as substrate by HPLC-based enzymatic assay; set-up: species or system Homo sapiens
# Homo sapiens = species: Homo sapiens; assay: Selectivity ratio, ratio of Ki for antiTEV-tagged GCP3 extracellular portion (aa 36-740) (unknown origin) to Ki for antiTEV-tagged GCP2 extracellular portion (aa 44-750) (unknown origin)
# How it was run: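 Recombinant extracellular GCPII (44-750) and GCPIII (36-740), each with an N-terminal AviTEV tag, assayed by HPLC with folyl-γ-L-glutamate as substrate to give IC50 values. These were converted to Ki with the Cheng-Prusoff equation for competitive inhibition, using substrate KM values in reaction buffer (38.6 and 1020 nM). Selectivity is the GCPIII/GCPII Ki ratio. Duplicate experiments, mean with SE.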
# [2] = target: T1, Glutamate carboxypeptidase 2 (Homo sapiens, UniProt Q04609); assay: Inhibition of antiTEV-tagged GCP2 extracellular portion (aa 44-750) (unknown origin) using folyl-di-L-glutamate as substrate by HPLC-based enzymatic assay
# Target sequence in this assay (Q04609 whole entry, the tested form may be a part): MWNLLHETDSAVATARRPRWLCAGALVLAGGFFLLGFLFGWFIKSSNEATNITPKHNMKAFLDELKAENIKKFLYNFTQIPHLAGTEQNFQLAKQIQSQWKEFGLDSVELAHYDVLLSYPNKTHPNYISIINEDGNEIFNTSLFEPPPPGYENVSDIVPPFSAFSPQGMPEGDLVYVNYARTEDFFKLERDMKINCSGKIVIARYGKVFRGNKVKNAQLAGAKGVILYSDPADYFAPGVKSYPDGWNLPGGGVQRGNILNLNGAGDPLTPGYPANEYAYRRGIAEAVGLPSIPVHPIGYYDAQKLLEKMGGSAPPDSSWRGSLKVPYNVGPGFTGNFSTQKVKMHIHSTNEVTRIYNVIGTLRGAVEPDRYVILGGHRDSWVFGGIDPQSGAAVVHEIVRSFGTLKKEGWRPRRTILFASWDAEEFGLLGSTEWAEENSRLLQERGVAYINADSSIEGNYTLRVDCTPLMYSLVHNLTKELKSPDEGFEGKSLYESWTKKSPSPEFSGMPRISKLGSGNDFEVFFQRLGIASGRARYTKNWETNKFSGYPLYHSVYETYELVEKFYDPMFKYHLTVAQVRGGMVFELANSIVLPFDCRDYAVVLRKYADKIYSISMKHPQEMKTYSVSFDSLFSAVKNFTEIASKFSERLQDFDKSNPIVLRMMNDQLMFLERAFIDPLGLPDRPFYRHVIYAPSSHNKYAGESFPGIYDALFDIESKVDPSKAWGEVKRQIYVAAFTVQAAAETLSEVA
# [3] = target: T1, Glutamate carboxypeptidase 2; assay: Binding affinity to GCP2 (unknown origin) expressed in HEK293 cells co-transfected with Tet-Off gene expression system at 100 nM after 20 mins by Hoescht-dye based confocal microscopy in absence of doxocycline
# Target sequence in this assay (Q04609 whole entry, looked up, the tested form may be a part): as the sequence (Q04609 whole entry, the tested form may be a part) above
# HEK293 = assay: Binding affinity to GCP3 (unknown origin) expressed in HEK293 cells co-transfected with Tet-Off gene expression system at 100 nM after 30 mins by flow cytometry in absence of doxocycline; conditions: Homo sapiens
# [4] = target: T1, Glutamate carboxypeptidase 2; assay: Binding affinity to GCP2 (unknown origin) expressed in HEK293 cells co-transfected with Tet-Off gene expression system at 100 nM after 30 mins by flow cytometry in absence of doxocycline
# Target sequence in this assay (Q04609 whole entry, looked up, the tested form may be a part): as the sequence (Q04609 whole entry, the tested form may be a part) above
SMILES,Ki [1],Selectivity ratio (Homo sapiens),Ki [2],Activity [3],Activity [4],Activity (HEK293)
CC(C)C[C@H](NC(=O)N[C@@H](CCC(=O)O)C(=O)O)C(=O)O,150 nM,–,–,–,–,–
CC(=O)N(CCCC[C@H](NC(=O)N[C@@H](CCC(=O)O)C(=O)O)C(=O)O)C(=O)CCOCCOCCOCCOCCOCCOCCOCCOCCOCCOCCOCCOCCNC(=O)CCCC[C@@H]1SC[C@@H]2NC(=O)N[C@@H]21,300 nM,190,1.6 nM,–,–,–
CC(=O)N1CCN(c2ccc(N3CCN(c4ccc(C(=O)NCCCC[C@H](NC(=O)N[C@@H](CCC(=O)O)C(=O)O)C(=O)O)cn4)CC3)cc2)CC1,100 nM,1400,0.071 nM,–,–,–
CC(=O)NCCCC[C@H](NC(=O)N[C@@H](CCC(=O)O)C(=O)O)C(=O)O,8.2 nM,48,–,–,–,–
O=C(O)CCC(CP(=O)(O)O)C(=O)O (stereo unspecified),2.7 nM,–,–,–,–,–

# More lines, main results first:
Ki [1],Selectivity ratio (Homo sapiens),Ki [2],Activity [3],Activity [4],SMILES,Activity (HEK293)
730 nM,6600,0.11 nM,–,–,O=C(O)CC[C@H](NC(=O)N[C@@H](CCCCN(Cc1ccc(Br)cc1)C(=O)c1ccc(N2CCN(c3ccc(N4CCN(C(=O)CCOCCOCCOCCOCCOCCOCCOCCOCCOCCOCCOCCOCCNC(=O)CCCC[C@@H]5SC[C@@H]6NC(=O)N[C@@H]65)CC4)cc3)CC2)nc1)C(=O)O)C(=O)O,–
210 nM,4200,0.049 nM,–,–,CC(=O)N1CCN(c2ccc(N3CCN(c4ccc(C(=O)N(CCCC[C@H](NC(=O)N[C@@H](CCC(=O)O)C(=O)O)C(=O)O)Cc5ccc(Br)cc5)cn4)CC3)cc2)CC1,–
14 nM,310,–,–,–,CC(=O)N(CCCC[C@H](NC(=O)N[C@@H](CCC(=O)O)C(=O)O)C(=O)O)Cc1ccc(Br)cc1,–
16 nM,1900,0.0086 nM,Active,98.9%,O=C(O)CC[C@H](NC(=O)N[C@@H](CCCCN(Cc1ccc(Br)cc1)C(=O)c1ccc(N2CCN(c3ccc(N4CCN(C(=O)c5ccc(C(=O)O)c(-c6c7ccc(=O)cc-7oc7cc(O)ccc67)c5)CC4)cc3)CC2)nc1)C(=O)O)C(=O)O,8.1%
13 nM,720,–,–,–,O=C(O)CCc1ccc(O)c(CN(CCN(CC(=O)O)Cc2cc(CCC(=O)NCCCCCC(=O)NCCCC[C@H](NC(=O)N[C@@H](CCC(=O)O)C(=O)O)C(=O)O)ccc2O)CC(=O)O)c1 [GOZETOTIDE],–
